pIC50: −log10 of the molar value. The source made the active and inactive calls.
Legend:
Schistosoma mansoni [1] = assay: Antischistosomal activity against schistosomula of Schistosoma mansoni assessed as effect on parasite phenotype by throughput high content image analysis; assay type: functional, organism-based
Outline: (§1)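 Puerto Rican (NMRI) strain cercariae were mechanically transformed to schistosomula. About 120 larvae were co-cultured with compound for 72 hr at 37 °C, 5% CO2, at 0.625% DMSO final. Controls were DMSO and auranofin. Motility and phenotype were scored by automated image analysis, with a hit threshold of ≤-0.15 (phenotype) and ≤-0.35 (motility) in ≥70% of larvae. Runs were in duplicate, and IC50 was estimated from dose-response curves.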

Schistosoma mansoni [2] = assay: Antischistosomal activity against schistosomula of Schistosoma mansoni assessed as effect on parasite motility by throughput high content image analysis; assay type: functional, organism-based; outline: as §1
Schistosoma mansoni [3] = assay: Antischistosomal activity against adult stage of Schistosoma mansoni assessed as effect on parasite motility after 72 hrs by microscopic method; assay type: functional, organism-based
Outline: (§2)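 Mice were infected percutaneously with 200 cercariae, and adults were recovered by portal perfusion at seven weeks. Three worm pairs per well in modified DMEM with 10% FCS were given compound at 50, 25, 12.5 and 6.25 µM final (0.3% DMSO) for 72 hr at 37 °C, 5% CO2. Controls were DMSO and auranofin. Worms were scored manually by microscopy at 24, 48 and 72 hr. Experiments were run in duplicate.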

Schistosoma mansoni [4] = assay: Antischistosomal activity against schistosomula of Schistosoma mansoni at 25 uM by throughput high content image analysis; assay type: functional, organism-based; outline: as §1
Schistosoma mansoni [5] = assay: Antischistosomal activity against schistosomula of Schistosoma mansoni at 10 uM by throughput high content image analysis; assay type: functional, organism-based; outline: as §1
Schistosoma mansoni [6] = assay: Antischistosomal activity against schistosomula of Schistosoma mansoni at 1 uM by throughput high content image analysis; assay type: functional, organism-based
Schistosoma mansoni [7] = assay: Antischistosomal activity against adult stage of Schistosoma mansoni at 50 uM after 24 to 72 hrs by microscopic method; assay type: functional, organism-based; outline: as §2
Schistosoma mansoni [8] = assay: Antischistosomal activity against adult stage of Schistosoma mansoni assessed as effect on parasite motility up to 12.5 uM after 72 hrs by microscopic method; assay type: functional, organism-based; outline: as §2
Schistosoma mansoni [9] = assay: Antischistosomal activity against adult stage of Schistosoma mansoni assessed as appearance of abnormal shaped eggs at 6.25 uM after 72 hrs by fluorescence microscopic method; assay type: functional, organism-based
Outline: (§3)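 Adult worm pairs from infected MF-1 mice were cultured 72 hr at 37 °C, 5% CO2, in modified DMEM with 10% FCS. At 72 hr, eggs were collected from each well, counted, pelleted at 200 x g, fixed in 10% formaldehyde in PBS, and viewed under natural light and a GFP filter.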

Schistosoma mansoni [10] = assay: Antischistosomal activity against adult stage of Schistosoma mansoni assessed as appearance of smaller eggs at 6.25 uM after 72 hrs by fluorescence microscopic method; assay type: functional, organism-based; outline: as §3
Schistosoma mansoni [11] = assay: Antischistosomal activity against adult stage of Schistosoma mansoni assessed as loss of lateral spine in eggs at 6.25 uM after 72 hrs by fluorescence microscopic method; assay type: functional, organism-based; outline: as §3
Schistosoma mansoni [12] = assay: Antischistosomal activity against adult stage of Schistosoma mansoni assessed as irregular auto-fluorescence of eggs at 6.25 uM after 72 hrs by fluorescence microscopic method; assay type: functional, organism-based; outline: as §3
[13] = Cytotoxicity against human HepG2 cells after 24 hrs by MTT assay; assay type: cell-based
Outline: (§4)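 Cells were grown to about 80% confluence (HepG2 in BME, MDBK in EMEM, each with 10% FBS). They were seeded at 2.5 x10^4 per well and rested 24 hr, then exposed 24 hr to compound at 100–0.01 µM (1.25% DMSO). Controls were DMSO and 1% Triton X-100. Viability was read by MTT, and CC50 came from dose-response curves run in triplicate.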

[14] = Cytotoxicity against MDBK cells after 24 hrs by MTT assay; assay type: cell-based, Bos taurus; settings: cattle; outline: as §4
[15] = Selectivity index, ratio of IC50 for human HepG2 cells to IC50 for antischistosomal activity against schistosomula of Schistosoma mansoni assessed as effect on parasite phenotype; assay type: toxicity; settings: read-out: Ratio IC50
Outline: (§5)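 Selectivity index was calculated as the CC50 from the HepG2 or MDBK MTT assay divided by the schistosomula phenotype or motility IC50 from the 72 hr image-based screen.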

[16] = Selectivity index, ratio of IC50 for human HepG2 cells to IC50 for antischistosomal activity against schistosomula of Schistosoma mansoni assessed as effect on parasite motility; assay type: toxicity; settings: read-out: Ratio IC50; outline: as §5
[17] = Selectivity index, ratio of IC50 for MDBK cells to IC50 for antischistosomal activity against schistosomula of Schistosoma mansoni assessed as effect on parasite phenotype; assay type: toxicity; settings: cattle, read-out: Ratio IC50; outline: as §5
[18] = Selectivity index, ratio of IC50 for MDBK cells to IC50 for antischistosomal activity against schistosomula of Schistosoma mansoni assessed as effect on parasite motility; assay type: toxicity; settings: cattle, read-out: Ratio IC50; outline: as §5
Fasciola hepatica [19] = assay: Antifasciola activity against newly excysted juveline stage of Fasciola hepatica Italian assessed as effect on parasite phenotype after 72 hrs; assay type: functional, organism-based
Outline: (§6)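 NEJs came from Italian-strain metacercariae, excysted either by pepsin/HCl or by needle rupture, then 1 hr in sodium tauroglycocholate. They were plated at 25 per well in RPMI-1640 with 1% FCS. Screening was at 25 and 12.5 µM, then titration from 10 to 0.625 µM (0.16% DMSO). Controls were DMSO and 10 µM triclabendazole. Motility and phenotype were scored at 72 hr, with IC50 from dose-response curves.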

Fasciola hepatica [20] = assay: Antifasciola activity against newly excysted juveline stage of Fasciola hepatica Italian assessed as effect on parasite motility after 72 hrs; assay type: functional, organism-based; outline: as §6
Fasciola hepatica [21] = assay: Antifasciola activity against immature stage of Fasciola hepatica Italian assessed as effect on parasite motility after 72 hrs; assay type: functional, organism-based
Fasciola hepatica [22] = assay: Antifasciola activity against adult stage of Fasciola hepatica Italian assessed as effect on parasite motility after 72 hrs; assay type: functional, organism-based
[23] = Selectivity index, ratio of IC50 for human HepG2 cells to IC50 for newly excysted juveline stage of Fasciola hepatica Italian assessed as effect on parasite phenotype; assay type: toxicity; settings: read-out: Ratio IC50
Outline: (§7)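 Selectivity index was calculated as the CC50 from the HepG2 or MDBK MTT assay divided by the F. hepatica NEJ phenotype or motility IC50 from the 72 hr manual scoring assay.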

[24] = Selectivity index, ratio of IC50 for human HepG2 cells to IC50 for newly excysted juveline stage of Fasciola hepatica Italian assessed as effect on parasite motility; assay type: toxicity; settings: read-out: Ratio IC50; outline: as §7
[25] = Selectivity index, ratio of IC50 for MDBK cells to IC50 for newly excysted juveline stage of Fasciola hepatica Italian assessed as effect on parasite phenotype; assay type: toxicity; settings: cattle, read-out: Ratio IC50; outline: as §7
[26] = Selectivity index, ratio of IC50 for MDBK cells to IC50 for newly excysted juveline stage of Fasciola hepatica Italian assessed as effect on parasite motility; assay type: toxicity; settings: cattle, read-out: Ratio IC50; outline: as §7
Schistosoma mansoni [27] = assay: Antischistosomal activity against male adult stage of Schistosoma mansoni assessed as tegumental disruption throughtout the whole body at 25 uM after 72 hrs by osmium tetroxide staining-based scanning electron microscopic method; assay type: functional, organism-based
Schistosoma mansoni [28] = assay: Antischistosomal activity against male adult stage of Schistosoma mansoni assessed as loss of spinous tubercles natural shape at 25 uM after 72 hrs by osmium tetroxide staining-based scanning electron microscopic method; assay type: functional, organism-based
Schistosoma mansoni [29] = assay: Antischistosomal activity against female adult stage of Schistosoma mansoni assessed as tegumental disruption throughtout the whole body at 25 uM after 72 hrs by osmium tetroxide staining-based scanning electron microscopic method; assay type: functional, organism-based
Schistosoma mansoni [30] = assay: Antischistosomal activity against female adult stage of Schistosoma mansoni assessed as loss of spinous tubercles natural shape at 25 uM after 72 hrs by osmium tetroxide staining-based scanning electron microscopic method; assay type: functional, organism-based
Fasciola hepatica [31] = assay: Antifasciola activity against adult stage of Fasciola hepatica Italian assessed as decoration of ventral surface by swollen tegumantal ridges and smaller spines at 40 uM after 72 hrs by osmium tetroxide staining-based scanning electron microscopic method; assay type: functional, organism-based
Fasciola hepatica [32] = assay: Antifasciola activity against immature stage of Fasciola hepatica Italian assessed as loss of spines on ventral surface at 13.3 uM after 72 hrs by osmium tetroxide staining-based scanning electron microscopic method; assay type: functional, organism-based
Fasciola hepatica [33] = assay: Antifasciola activity against immature stage of Fasciola hepatica Italian assessed as sloughing of tegument at 13.3 uM after 72 hrs by osmium tetroxide staining-based scanning electron microscopic method; assay type: functional, organism-based
Fasciola hepatica [34] = assay: Antifasciola activity against immature stage of Fasciola hepatica Italian assessed as exposure of basal lamina at 13.3 uM after 72 hrs by osmium tetroxide staining-based scanning electron microscopic method; assay type: functional, organism-based

CC1(C)CCC[C@]2(C)c3ccc(O)cc3CC[C@@H]12
pIC50 (Schistosoma mansoni [1]): 5.17
pIC50 (Schistosoma mansoni [2]): 5.20
pIC50 (Schistosoma mansoni [3]): 4.70
Activity (Schistosoma mansoni [4]): Active
Activity (Schistosoma mansoni [5]): Active
Activity (Schistosoma mansoni [6]): inactive
Activity (Schistosoma mansoni [7]): Active
Activity (Schistosoma mansoni [8]): Active
Activity (Schistosoma mansoni [9]): Active
Activity (Schistosoma mansoni [10]): Active
Activity (Schistosoma mansoni [11]): Active
Activity (Schistosoma mansoni [12]): Active
CC50 at 24 h [13]: 25.6 µM
CC50 at 24 h [14]: 32.5 µM
selectivity ratio [15]: 3.8
selectivity ratio [16]: 4.1
selectivity ratio [17]: 4.8
selectivity ratio [18]: 5.2
pIC50 (Fasciola hepatica [19]): 5.49
pIC50 (Fasciola hepatica [20]): 5.60
pIC50 (Fasciola hepatica [21]): 4.98
pIC50 (Fasciola hepatica [22]): 4.55
selectivity ratio [23]: 8
selectivity ratio [24]: 10.2
selectivity ratio [25]: 10.2
selectivity ratio [26]: 13
Activity (Schistosoma mansoni [27]): Active
Activity (Schistosoma mansoni [28]): Active
Activity (Schistosoma mansoni [29]): Active
Activity (Schistosoma mansoni [30]): Active
Activity (Fasciola hepatica [31]): Active
Activity (Fasciola hepatica [32]): Active
Activity (Fasciola hepatica [33]): Active
Activity (Fasciola hepatica [34]): Active

Source: ChEMBL document CHEMBL4152233, “Design, synthesis and anthelmintic activity of 7-keto-sempervirol analogues” (Eur J Med Chem, 2018)
